What was measured:
[1] = Oxygen radical absorption capacity; settings: TEAC units; X = EO or compound
Procedure, shortened: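 Peroxyl radical (ROO) scavenging by the oils and individual components, following a published ORAC method, in triplicate. Data are mean ± SD, with significance by ANOVA/Tukey's HSD (p < 0.05).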

[2] = ABTS radical cation bleaching assay; settings: TEAC units; X = EO or compound
Procedure, shortened: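 ABTS radical cation (ABTS•+) bleaching by essential oils and their individual components, run in triplicate by a published method. Results are given as mean ± SD, compared by ANOVA with Tukey's HSD (p < 0.05).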

[3] = DPPH radical scavenging capacity; settings: TEAC units; X = EO or compound
Procedure, shortened: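 DPPH radical scavenging by essential oils and individual components, by a published method, in triplicate. Values are expressed as μmol TE/mL EO and given as mean ± SD, with ANOVA/Tukey's HSD at p < 0.05.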

Chelating power = settings: for ChP: EDTAE units, X = EO or compound
Procedure, shortened: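 Ferrous ion chelation by essential oils and their major components, by a published method, in triplicate. Results are expressed as EDTA equivalents per volume of EO, mean ± SD, with ANOVA/Tukey's HSD (p < 0.05).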

Reducing power = settings: AAE units; X = EO or compound
Procedure, shortened: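 Reduction of potassium ferricyanide by the oils and individual components, by a published method, in triplicate. Results are reported as ascorbic acid equivalents per volume of EO, mean ± SD, with ANOVA/Tukey's HSD (p < 0.05).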

[4] = Thiobarbituric acid reactive substances; settings: for TBARS: BHTE units, X = EO or compound
Procedure, shortened: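 TBARS formation by oxidation measured in soybean lecithin homogenate as lipid-rich medium, by a published method, in triplicate. Values are expressed as μmol BHTE/mL EO, mean ± SD, with ANOVA/Tukey's HSD (p < 0.05).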

[5] = target: T1, lipoxygenase (LOX) (linoleate:oxygen oxidoreductase, EC 1.13.11.12) (Glycine max, UniProt P08170); test: Lipoxygenase; assay type: biochemical, Glycine max (soybean); settings: soybean LOX, linoleic acid substrate, 25 °C; mean ± SD
T1 sequence (P08170 1-839): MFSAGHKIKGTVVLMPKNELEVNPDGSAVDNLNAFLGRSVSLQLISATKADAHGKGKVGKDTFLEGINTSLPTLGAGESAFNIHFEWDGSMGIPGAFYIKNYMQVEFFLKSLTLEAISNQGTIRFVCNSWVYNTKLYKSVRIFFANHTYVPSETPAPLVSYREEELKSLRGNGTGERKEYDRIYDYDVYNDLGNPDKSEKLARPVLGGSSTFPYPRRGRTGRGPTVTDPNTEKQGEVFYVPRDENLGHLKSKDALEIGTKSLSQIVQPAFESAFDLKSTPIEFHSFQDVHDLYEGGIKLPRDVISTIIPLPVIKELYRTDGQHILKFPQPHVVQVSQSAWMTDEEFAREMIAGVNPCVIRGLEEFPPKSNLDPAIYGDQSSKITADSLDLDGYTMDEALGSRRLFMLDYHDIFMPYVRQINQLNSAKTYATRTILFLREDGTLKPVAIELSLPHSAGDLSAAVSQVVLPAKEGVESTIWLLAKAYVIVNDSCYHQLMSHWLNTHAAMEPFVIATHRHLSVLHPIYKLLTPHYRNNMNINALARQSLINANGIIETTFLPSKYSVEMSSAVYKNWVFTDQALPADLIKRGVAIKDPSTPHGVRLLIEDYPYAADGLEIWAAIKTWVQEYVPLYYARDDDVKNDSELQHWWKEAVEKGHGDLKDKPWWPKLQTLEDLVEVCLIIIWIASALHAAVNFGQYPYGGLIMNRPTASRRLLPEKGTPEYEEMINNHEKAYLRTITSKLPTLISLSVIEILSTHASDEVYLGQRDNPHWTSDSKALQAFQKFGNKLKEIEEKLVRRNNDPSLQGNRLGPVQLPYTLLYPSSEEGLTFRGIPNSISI

For C=C1C2CCC(C2)C1(C)C (stereo not shown) [Camphene], the ORAC [1] was “N/D (Activity lower than 0.05 units at a maximum assay concentration of 100 mM)”, the ABTS [2] was 0.8 ± 0.0 μmol TE/mL X and the DPPH [3] was “N/D (Activity lower than 0.05 units at a maximum assay concentration of 100 mM)”. For the same compound, the ChP (Chelating power) was 9.9 ± 0.7 μmol EDTAE/mL X, the RdP (Reducing power) was 3238.9 ± 157.4 μmol AAE/L X and the TBARS [4] was “N/D (Activity lower than 0.05 units at a maximum assay concentration of 100 mM)”.
In the case of CC(C)C12CCC(C)(O)C1C2 (stereo not shown) [Sabinene hydrate], the ORAC [1] is reported as 0.3 ± 0.0 μmol TE/μL X, the ABTS [2] is reported as 3.2 ± 0.2 μmol TE/mL X and the DPPH [3] is reported as “N/D (Activity lower than 0.05 units at a maximum assay concentration of 100 mM)”. The ChP (Chelating power) was 44.9 ± 3.7 μmol EDTAE/mL X, the RdP (Reducing power) was “N/D (Activity lower than 0.05 units at a maximum assay concentration of 100 mM)” and the TBARS [4] was 97.2 ± 4.2 μmol BHTE/mL X.
In the case of Cc1ccc(C(C)C)cc1O [Carvacrol], the ORAC [1] is reported as 2.8 ± 0.1 μmol TE/μL X, the ABTS [2] is reported as 7804.4 ± 268.1 μmol TE/mL X and the DPPH [3] is reported as 34.9 ± 2.5 μmol TE/mL X. The ChP (Chelating power) was “N/D (Activity lower than 0.05 units at a maximum assay concentration of 100 mM)”, the RdP (Reducing power) was 3239.6 ± 143.0 μmol AAE/L X and the TBARS [4] was 600.7 ± 102.2 μmol BHTE/mL X.
With CC1=CCC(C(C)C)=CC1 [γ-terpinene] the ORAC [1] was 1.1 ± 0.1 μmol TE/μL X, the ABTS [2] was 15.6 ± 0.7 μmol TE/mL X and the DPPH [3] was 2.1 ± 0.1 μmol TE/mL X. The ChP (Chelating power) was 2.0 ± 0.1 μmol EDTAE/mL X, the RdP (Reducing power) was 1990.6 ± 160.2 μmol AAE/L X and the “TBARS antioxidant activity, result in words” value [4] was “strong TBARS antioxidant activity”. The TBARS [4] was 273.2 ± 24.4 μmol BHTE/mL X.
In the case of Cc1ccc(C(C)C)cc1 [p-cymene], the ORAC [1] is reported as “N/D (Activity lower than 0.05 units at a maximum assay concentration of 100 mM)”, the ABTS [2] is reported as 0.6 ± 0.0 μmol TE/mL X and the DPPH [3] is reported as “N/D (Activity lower than 0.05 units at a maximum assay concentration of 100 mM)”. The “Chelating power (ChP), result in words” value (Chelating power) was “high chelating activity”, the ChP (Chelating power) was 124.7 ± 9.8 μmol EDTAE/mL X and the RdP (Reducing power) was “N/D (Activity lower than 0.05 units at a maximum assay concentration of 100 mM)”. For the same compound, the TBARS [4] was “N/D (Activity lower than 0.05 units at a maximum assay concentration of 100 mM)” and the “LOX inhibitory activity, IC50 of main commercially available compounds” value [5] was 79 ± 5 μL (Compound)/L.
Work on Cc1ccc(C(C)C)c(O)c1 [thymol] yielded an ORAC [1] of 2.1 ± 0.1 μmol TE/μL X, an ABTS [2] of 6897.1 ± 225.0 μmol TE/mL X and a DPPH [3] of 34.9 ± 2.1 μmol TE/mL X. The “Chelating power (ChP), result in words” value (Chelating power) was “do not show any ChP”, the ChP (Chelating power) was “N/D (Activity lower than 0.05 units at a maximum assay concentration of 100 mM)” and the RdP (Reducing power) was 3353.9 ± 133.4 μmol AAE/L X. The TBARS [4] was 869.4 ± 255.2 μmol BHTE/mL X and the “LOX inhibitory activity, IC50 of main commercially available compounds” value [5] was 23 ± 2 μL (Compound)/L.
With CC1=CCC2CC1C2(C)C (stereo not drawn) [α-Pinene] the ORAC [1] was 0.2 ± 0.0 μmol TE/μL X, the ABTS [2] was “N/D (Activity lower than 0.05 units at a maximum assay concentration of 100 mM)” and the DPPH [3] was 0.1 ± 0.0 μmol TE/mL X. The ChP (Chelating power) was 104.8 ± 7.0 μmol EDTAE/mL X, the RdP (Reducing power) was “N/D (Activity lower than 0.05 units at a maximum assay concentration of 100 mM)” and the TBARS [4] was 16.3 ± 0.5 μmol BHTE/mL X.
In the case of CC1=CC[C@@H](C(C)(C)O)CC1 [α-Terpineol], the ORAC [1] is reported as 1.9 ± 0.1 μmol TE/μL X, the ABTS [2] is reported as 1.1 ± 0.1 μmol TE/mL X and the DPPH [3] is reported as “N/D (Activity lower than 0.05 units at a maximum assay concentration of 100 mM)”. For the same compound, the ChP (Chelating power) was 29.9 ± 1.9 μmol EDTAE/mL X, the RdP (Reducing power) was “N/D (Activity lower than 0.05 units at a maximum assay concentration of 100 mM)” and the TBARS [4] was 15.6 ± 0.5 μmol BHTE/mL X.
For C=C1CCC2CC1C2(C)C (stereo not drawn) [β-Pinene], the ORAC [1] was “N/D (Activity lower than 0.05 units at a maximum assay concentration of 100 mM)”, the ABTS [2] was 0.7 ± 0.0 μmol TE/mL X and the DPPH [3] was 0.1 ± 0.0 μmol TE/mL X. The ChP (Chelating power) was 11.7 ± 0.7 μmol EDTAE/mL X, the RdP (Reducing power) was “N/D (Activity lower than 0.05 units at a maximum assay concentration of 100 mM)” and the TBARS [4] was 28.9 ± 1.9 μmol BHTE/mL X.
For C=C1CC/C=C(\C)CC[C@@H]2[C@@H]1CC2(C)C [β-Caryophyllene], the ORAC [1] was 1.7 ± 0.1 μmol TE/μL X, the ABTS [2] was “N/D (Activity lower than 0.05 units at a maximum assay concentration of 100 mM)” and the DPPH [3] was “N/D (Activity lower than 0.05 units at a maximum assay concentration of 100 mM)”. For the same compound, the ChP (Chelating power) was 31.6 ± 2.2 μmol EDTAE/mL X, the RdP (Reducing power) was “N/D (Activity lower than 0.05 units at a maximum assay concentration of 100 mM)” and the TBARS [4] was 76.5 ± 3.4 μmol BHTE/mL X.
With C=CC(C)(CCC=C(C)C)OC(C)=O (stereo not shown) [linalyl acetate] the ORAC [1] was 1.0 ± 0.1 μmol TE/μL X, the ABTS [2] was 0.3 ± 0.0 μmol TE/mL X and the DPPH [3] was “N/D (Activity lower than 0.05 units at a maximum assay concentration of 100 mM)”. For the same compound, the “Chelating power (ChP), result in words” value (Chelating power) was “high ChP”, the ChP (Chelating power) was 125.7 ± 9.4 μmol EDTAE/mL X and the RdP (Reducing power) was “N/D (Activity lower than 0.05 units at a maximum assay concentration of 100 mM)”. For the same compound, the TBARS [4] was 19.6 ± 0.6 μmol BHTE/mL X.
CC1=CCC(O)(C(C)C)CC1 (stereo not shown) [Terpinen-4-ol] showed an ORAC [1] of 2.2 ± 0.1 μmol TE/μL X, an ABTS [2] of 1.8 ± 0.1 μmol TE/mL X and a DPPH [3] of 0.3 ± 0.0 μmol TE/mL X. For the same compound, the ChP (Chelating power) was 10.3 ± 0.7 μmol EDTAE/mL X, the RdP (Reducing power) was “N/D (Activity lower than 0.05 units at a maximum assay concentration of 100 mM)” and the TBARS [4] was 50.2 ± 10.6 μmol BHTE/mL X.
CC1=CC=C(C(C)C)CC1 [α-terpinene] showed an ORAC [1] of 0.4 ± 0.0 μmol TE/μL X, an ABTS [2] of 24.6 ± 1.2 μmol TE/mL X and a DPPH [3] of 1.7 ± 0.1 μmol TE/mL X. The “Chelating power (ChP), result in words” value (Chelating power) was “high chelating activity”, the ChP (Chelating power) was 385.6 ± 29.0 μmol EDTAE/mL X and the RdP (Reducing power) was 11,531.4 ± 637.1 μmol AAE/L X. For the same compound, the TBARS [4] was “N/D (Activity lower than 0.05 units at a maximum assay concentration of 100 mM)”.
In the case of C=CC(=C)CCC=C(C)C [Myrcene], the ORAC [1] is reported as “N/D (Activity lower than 0.05 units at a maximum assay concentration of 100 mM)”, the ABTS [2] is reported as “N/D (Activity lower than 0.05 units at a maximum assay concentration of 100 mM)” and the DPPH [3] is reported as “N/D (Activity lower than 0.05 units at a maximum assay concentration of 100 mM)”. For the same compound, the ChP (Chelating power) was 14.4 ± 1.0 μmol EDTAE/mL X, the RdP (Reducing power) was “N/D (Activity lower than 0.05 units at a maximum assay concentration of 100 mM)” and the TBARS [4] was “N/D (Activity lower than 0.05 units at a maximum assay concentration of 100 mM)”.
With CC1(C)C2CCC1(C)C(O)C2 (stereo not shown) [Borneol] the ORAC [1] was “N/D (Activity lower than 0.05 units at a maximum assay concentration of 100 mM)”, the ABTS [2] was “N/D (Activity lower than 0.05 units at a maximum assay concentration of 100 mM)” and the DPPH [3] was “N/D (Activity lower than 0.05 units at a maximum assay concentration of 100 mM)”. For the same compound, the ChP (Chelating power) was “N/D (Activity lower than 0.05 units at a maximum assay concentration of 100 mM)”, the RdP (Reducing power) was “N/D (Activity lower than 0.05 units at a maximum assay concentration of 100 mM)” and the TBARS [4] was “N/D (Activity lower than 0.05 units at a maximum assay concentration of 100 mM)”.
With CC12CCC(CC1)C(C)(C)O2 [1,8-Cineole] the ORAC [1] was “N/D (Activity lower than 0.05 units at a maximum assay concentration of 100 mM)”, the ABTS [2] was 0.2 ± 0.0 μmol TE/mL X and the DPPH [3] was “N/D (Activity lower than 0.05 units at a maximum assay concentration of 100 mM)”. For the same compound, the ChP (Chelating power) was 6.7 ± 0.4 μmol EDTAE/mL X, the RdP (Reducing power) was “N/D (Activity lower than 0.05 units at a maximum assay concentration of 100 mM)” and the TBARS [4] was “N/D (Activity lower than 0.05 units at a maximum assay concentration of 100 mM)”.

Reference: paper PMC9322249 (Journal of Food and Drug Analysis, 2017)
